In PubChem BioAssay AID1216 (Sanford-Burnham Center for Chemical Genomics, 2008):
Hit rate of the full screen: of about 190,000 compounds, about 660 (0.35%) were called active. This is one part of a sample in which actives are shown more often than they occur.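 Rule for the calls: active = activation factor of 2 or more at 20 µM; inactive = the rest.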

Target: Mannose-6-phosphate isomerase (Homo sapiens) (UniProt P34949)
Assay: MPI activation at elevated mannose 6-phosphate – biochemical, fluorescence intensity, near-saturating mannose 6-phosphate, primary screen (AID 1216)
Conditions: coupled PMI enzyme assay, resazurin fluorescence, 20 min; at 20 µM; hits give high values; 1 = untreated enzyme, 0 = substrate-free blank
How it was run: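 test system = human PMI in coupled enzyme assay | medium = HEPES-buffered pH 7.4 with magnesium and detergent | also added = 1.0 mM mannose-6-phosphate substrate with 0.22 mM NADP+ | compound = 20 µM single dose | times = 20 min incubation at room temperature | measured by = resorufin fluorescence (Ex 544/Em 590 nm) from resazurin via diaphorase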

Chain of Mannose-6-phosphate isomerase (Homo sapiens) (P34949 whole entry, looked up): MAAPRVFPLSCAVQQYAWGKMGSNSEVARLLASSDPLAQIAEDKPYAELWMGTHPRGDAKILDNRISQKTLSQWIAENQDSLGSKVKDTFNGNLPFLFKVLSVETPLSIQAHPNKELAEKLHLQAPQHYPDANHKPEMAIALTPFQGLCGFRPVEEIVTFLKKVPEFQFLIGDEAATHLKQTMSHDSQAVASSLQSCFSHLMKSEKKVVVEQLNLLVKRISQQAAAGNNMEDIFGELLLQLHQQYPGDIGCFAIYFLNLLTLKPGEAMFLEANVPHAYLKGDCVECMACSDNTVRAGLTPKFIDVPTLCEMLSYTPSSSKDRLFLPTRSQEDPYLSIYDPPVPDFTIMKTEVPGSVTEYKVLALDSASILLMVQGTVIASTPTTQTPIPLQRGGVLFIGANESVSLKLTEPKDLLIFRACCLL

Activation factor, active:
Cc1cc(C2=NNC(=Nc3ccc(S(=O)(=O)N4CCOCC4)cc3)SC2)c(C)n1CC1CCCO1 (stereo unspecified) 2.1, COc1ccc(-c2c3c(=O)n(C)c(=O)n(C)c3cn2NC(C)=O)cc1 2, Cc1cccc(C)c1NC(=O)C1(C)c2cccc[n+]2CC(=O)N1Cc1cccs1 (stereo unspecified) 2, O=S1(=O)CC/C(=N\Nc2ccc(F)cc2)c2ccsc21 2.6, COc1ccc(C2CC(c3cccs3)=NN2c2ccc(F)cc2)cc1OC (stereo unspecified) 2.2, O=C(CN1CCN(c2ccccc2F)CC1)c1ccc2c(c1)OCO2 2, C=C1c2cc(CC)ccc2NC(=O)N1c1ccc(C)cc1 2.1, O=C1CC(NNc2ccccc2)C(=O)N1c1cccc(Cl)c1 (stereo unspecified) 2, CCN(CC)CCN1C(=O)C(=O)/C(=C(/O)c2cnn(-c3ccccc3)c2C)C1c1cccs1 (stereo unspecified) 2, COc1ccc(Cc2nnc(SC)[nH]c2=O)cc1 2

Activation factor, inactive:
CCN(CC)CCN1C(=O)C(=O)/C(=C(/O)c2ccc(OC)c(OC)c2)C1c1ccccn1 (stereo unspecified) 1.2, Cc1ccc(Cl)cc1NC(=O)c1ccccn1 1, O=C(NNC(=O)c1ccccc1[N+](=O)[O-])Nc1ccccc1C(F)(F)F 1, O=C(NNC(=O)c1cccnc1)Nc1ccccc1 1.1, COc1cccc(-n2cc3c(c2-c2ccccc2)c(=O)n(C)c(=O)n3C)c1 1, COc1ccc(Br)cc1/C=N/n1c(C)nnc1C 1, Cn1nc(-c2ccccc2)c(CO)c1Sc1ccccc1 1, COc1ccc(N2CCN(C(=O)CCSCc3ccccc3F)CC2)cc1 0.9, O=C1CC(c2ccccc2)C(=O)N1c1cccc(O)c1 (stereo unspecified) 0.9, Cc1ccc(/C(N)=N/OC(=O)COc2ccc(Cl)c(C)c2)cc1 1, COc1ccccc1N(CC(=O)Nc1ccc(C(F)(F)F)cc1)S(C)(=O)=O 1.1, CCOC(=O)/C(=N\Nc1cc(Cl)ccc1Cl)N1CCN(C)CC1 1, Cc1ccc(CNC(=O)COc2ccc3c(c2)CCC3)cc1 1, C/C=C/C=C/C(=O)OCC(=O)Nc1ccc(Cl)cc1 1, CCOC(=O)C1(O)CC(C)=NN1C(=O)c1cccc(Br)c1 (stereo unspecified) 1.1, NC(=O)c1ccccc1N(Cc1ccccc1)S(=O)(=O)c1ccccc1 1, COc1ccc(/C=C/C(=O)c2ccc(OC)cc2O)cc1 0.9, C/C(N)=C(/C#N)C(=O)COC(=O)C1CCN(C(=O)c2ccc(Cl)cc2)CC1 1, O=C(OCc1ccc([N+](=O)[O-])cc1)c1ccccn1 0.9, CCOC(=O)C1=C(C)NC(=O)NC1c1ccccc1 (stereo unspecified) 1, CSc1ncccc1C(=O)OCc1ccc(Br)cc1 1, COc1cc(OC)cc(C(=O)OCC(=O)Nc2ccc(F)cc2F)c1 0.9, CCN(C(=O)COC(=O)c1cc(NS(=O)(=O)c2ccc(Cl)c([N+](=O)[O-])c2)ccc1O)C1CCCCC1 0.9, Cn1cc(C(=O)NCc2ccccc2F)cn1 1, O=C(c1cn(-c2ccccc2)nc1-c1cc2ccccc2oc1=O)N1CCOCC1 1, Cc1ccc(N(CCC(=O)O)S(=O)(=O)c2cccc(C(F)(F)F)c2)cc1 1.1, CCc1cccc(CC)c1NC(=S)NCc1ccc2[nH]c(C)cc2c1 0.9, CCO[C@@H]1OC(C(=O)NCc2nc3ccccc3[nH]2)=C[C@H](C2CCCCC2)[C@H]1CCCO 0.9, CC(C)C(=O)Nc1ccc2oc(=O)ccc2c1 1, CC(C)(C)C(=O)c1cnc(Nc2ccccc2)s1 1, O=c1c2ccccc2c(-c2ccccc2)nn1Cc1ccccc1 1, O=C(NC1CCCC1)C(c1ccc(N2CCOCC2)cc1)N(C(=O)c1ccco1)c1ccccc1F (stereo unspecified) 0.9, CCN(CC)CC1(O)CCN(C(=O)c2ccc(Cl)c(Cl)c2)CC1 0.9, CC(=O)c1cc(C#N)c(N2CC(C)OC(C)C2)nc1C (stereo unspecified) 1, c1ccc(Nc2n[nH]nc2-c2ccccc2)cc1 0.9, NS(=O)(=O)c1cccc(NC(=O)CN2CCCc3ccccc32)c1 1.1, CCN(CC)CCN1C(=O)C(=O)/C(=C(/O)c2ccccc2)C1c1ccccc1F (stereo unspecified) 1, O=C(CC1C(=O)NCCN1CC(c1ccccc1)c1ccccc1)NCCc1cn[nH]c1 (stereo unspecified) 0.8, Cc1ccnc(NC(=O)CCC(=O)N(CC(=O)NCc2ccccc2)Cc2ccco2)c1 0.9, CC1CCN(C(=O)c2ccc(S(=O)(=O)Cc3cc(F)ccc3F)c([N+](=O)[O-])c2)CC1 0.8, COc1ccc(C(=O)/C=C/c2ccc(OC3CSC3)cc2)cc1 0.9, Cc1ccc(N/C=C/C(=O)c2ccccc2)cc1C 1.1, COc1cc(/C=C(/NC(=O)c2ccc(Cl)cc2Cl)C(=O)O)cc(OC)c1OC 1, O=C(Nc1cccnc1)c1cc2cc(Br)ccc2oc1=O 1.1, O=C(CSc1ncccn1)NCCc1ccccc1 1, Cc1cc(C)c(OCCN2CC(C)OC(C)C2)c(Br)c1 (stereo unspecified) 0.9, CCn1c(SCC(=O)N(C)C2CCS(=O)(=O)C2)nnc1-c1cccs1 (stereo unspecified) 1.1, CN(C)CC(C)(C)CNC(=O)c1cc(Br)cc(Br)c1O 0.8, O=C(COc1ccc(-c2ccccc2)cc1)NN=C1CCCC1 1, Cc1ccc(NC(=O)NC(=O)N(C2CCCCC2)S(=O)(=O)c2ccccc2)cc1 0.9, COc1ccc(NC(=O)COc2ccc(C(=O)OCC(=O)N(C)C3CCS(=O)(=O)C3)cc2OC)cc1 (stereo unspecified) 1.1, O=C(CN1CCN(CC(=O)Nc2ccc3c(c2)OCO3)CC1)Nc1ccc(F)cc1 1, Cc1ccc(OCc2n[nH]c(=S)n2-c2ccc(C)cc2)cc1 0.8, Cc1cc(C)cc(C(=O)NCC(=O)OCC(=O)N2CCCCC2)c1 1.2, N/C(=N\OS(=O)(=O)c1cccc([N+](=O)[O-])c1)c1ccncc1 1, CCN(CC)C(=O)C(=O)Nc1cccc(Br)c1 0.9
